An excerpt weighted towards active compounds, which were near 6.7% of everything screened.
PREPL inhibitor – inhibits the human prolyl oligopeptidase-like enzyme; inhibition, % at 5.96 µM; AID 2751; recombinant PREPL, fluorescence polarization activity-based probe; Q4J6C6; 0.68% of 320,000 active; in the data active = inhibition above about 43%
Target sequence (Q4J6C6 whole entry, looked up): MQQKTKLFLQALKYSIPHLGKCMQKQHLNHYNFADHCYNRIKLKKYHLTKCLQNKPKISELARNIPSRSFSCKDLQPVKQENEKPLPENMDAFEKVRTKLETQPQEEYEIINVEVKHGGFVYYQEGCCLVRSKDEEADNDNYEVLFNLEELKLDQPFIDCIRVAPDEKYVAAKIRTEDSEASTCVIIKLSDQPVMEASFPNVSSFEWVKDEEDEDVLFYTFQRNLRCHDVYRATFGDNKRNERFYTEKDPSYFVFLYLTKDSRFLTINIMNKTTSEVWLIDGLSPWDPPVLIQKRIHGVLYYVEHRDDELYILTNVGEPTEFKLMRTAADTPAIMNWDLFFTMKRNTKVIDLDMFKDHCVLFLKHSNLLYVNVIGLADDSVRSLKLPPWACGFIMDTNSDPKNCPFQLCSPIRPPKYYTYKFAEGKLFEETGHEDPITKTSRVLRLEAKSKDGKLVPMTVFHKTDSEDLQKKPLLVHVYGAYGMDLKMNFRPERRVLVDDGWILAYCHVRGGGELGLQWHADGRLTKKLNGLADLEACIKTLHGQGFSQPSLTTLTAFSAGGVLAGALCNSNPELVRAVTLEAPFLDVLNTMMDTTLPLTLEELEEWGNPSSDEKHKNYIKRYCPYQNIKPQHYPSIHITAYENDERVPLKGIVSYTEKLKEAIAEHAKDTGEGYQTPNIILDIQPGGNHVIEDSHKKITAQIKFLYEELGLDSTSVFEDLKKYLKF
Beta apoptosis – blocks beta cell apoptosis | INS-1E cytokine-induced death, ATP luminescence, 48 h; percent of positive-control rescue, neutral wells zero | protection from apoptosis, % (test concentration not listed) | 0.8% of 300,000 active | AID 435005;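 active = Every replicate reaches about 75%, or at least half do and their mean reaches it too, limit read from the data; inconclusive = At least half of replicates reach the limit but their mean does not; inactive = Under half of replicates reach the limit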;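 also: higher means more ATP so stronger rescue from cytokine killing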
T cruzi repl – blocks replication of Trypanosoma cruzi; 1.4% of 300,000 active; T. cruzi beta-gal in NIH3T3, luminescence, 90 h; inhibition, % (concentration not given with the values); AID 1885;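 active = mean inhibition across valid replicates above about 55%, limit read from the data; inconclusive = mean below that limit but half or more replicates reach it; inactive = mean below it, under half of replicates reach it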;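 also: signal also drops with host cell toxicity which is not excluded here; higher percent means less beta-gal luminescence so fewer parasites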
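System: mouse NIH/3T3 fibroblasts infected with β-gal-expressing T. cruzi Tulahuen C4 / Input: NIH/3T3 cells, 5,000 per well / Buffer or medium: Low-serum DMEM with 2% FBS / Probe or stimulus: 5000 reporter trypomastigotes per well / Schedule: ≥90 h infection period, 3 h prior cell attachment / Measured by: GalScreen luminescence, 60 min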
CHOP inh – blocks CHOP induction under ER stress | 3.8% of 220,000 active | inhibition, % at 10 µM | CHO-K1 CHOP-promoter luciferase, tunicamycin-induced, 15-18 h;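 active = compounds that reduced the stress-induced luciferase reporter signal by more than about 70% of percent inhibition, limit read from the data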
CSC inhib – cancer stem cell inhibition; inhibition, % at 7.5 µM; 1.1% of 300,000 active; cancer stem cell-like cells viability, luminescence; in the data active = inhibition above about 75%; inconclusive = no clear call, values can overlap the other calls; tested in HMLE shEcad cells
GRIN3A LBD mod – modulates the human NR3A ligand-binding domain; Tm shift relative to glycine control, % at 25 µM; AID 1259313; 2.5% of 340,000 active; NR3A LBD differential scanning fluorimetry, Tm shift; 0% = protein alone, 100% = glycine-bound protein;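 active = melting temperature shift of at least 10% of the positive control shift, at one fixed dose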
Of the large screens only hits and unclear results are named; the others gave an inactive call.

CC(C)c1ccc(C(=O)NCCCN(C)C)cc1	T cruzi repl 60.5
O=C(CNC(=S)N(Cc1ccccc1)Cc1ccccc1F)NCCc1ccc(Cl)cc1	T cruzi repl 85, CSC inhib inconclusive
Nc1ccc2c(c1)Cc1cc(Cl)c(Cl)cc1-2	GRIN3A LBD mod 15.2 (no result: PREPL inhibitor, Beta apoptosis, T cruzi repl, CHOP inh, CSC inhib)
O=C(Nc1ccc(F)cc1)c1ccc(COc2ccccc2)cc1	none
O=C(Nc1ccc2c(c1)OCO2)c1cc2ncc(Br)cn2n1	none (no result: PREPL inhibitor, Beta apoptosis, CSC inhib)
Cc1cccc(NC(=O)CSCC(=O)NCc2ccco2)c1	none (no result: CHOP inh)
CC(=O)c1cc(-c2ccccc2)n(CC(=O)Nc2cc(C)cc(C)c2)c1C	CHOP inh 94.3
Cc1cc(OCCCC(=O)Nc2cccc(-n3cnnn3)c2)ccc1Cl	none (no result: CHOP inh)
CC(c1ccco1)N(C(=O)Nc1ccc(Cl)cc1)c1ccccn1 (centres undefined)	GRIN3A LBD mod 10
CC(C)(C)c1ccc(C(=O)Nc2nnc(Cc3c[nH]c4ccccc34)s2)cc1	CHOP inh 74.8, CSC inhib 96.3, GRIN3A LBD mod 25.7
CCCCCCc1cc2cc(S(=O)(=O)c3ccc(C)cc3)c(=O)oc2cc1O	CHOP inh 86, CSC inhib 89, GRIN3A LBD mod 27
O=C(c1cccc(C(F)(F)F)c1)C1CCCN(C(=O)CN2CCOC2=O)C1 (centres undefined)	GRIN3A LBD mod 11.1 (no result: CHOP inh)
CCC(C)Sc1ccc(-c2nc3ccc(Cl)cn3c2NCc2ccccc2)cc1 (centres undefined)	none (no result: T cruzi repl, CHOP inh)
O=CN(/C=C1\Sc2ccccc2C1=O)Cc1ccccc1	GRIN3A LBD mod 22.2 (no result: Beta apoptosis)
O=C(C1CCCN(Cc2ccccc2)C1)N1CCCCC1 (centres undefined)	none
CCc1cccc2c(C(=O)Cn3nnc(-c4ccc(OC)c(OC)c4)n3)c[nH]c12	CHOP inh 72 (no result: Beta apoptosis)
Cc1ccc2nc(-c3ccc(NS(=O)(=O)c4ccc(F)c(F)c4)cc3)sc2c1	CHOP inh 85, CSC inhib 103, GRIN3A LBD mod 36
COc1cc2[nH]c(=S)n(Cc3ccc(C)cc3)c(=O)c2cc1OC	none
COc1cc(C(=O)O/N=C2/C=CC(=O)C(C)=C2C)cc(OC)c1OC	none (no result: PREPL inhibitor, Beta apoptosis, T cruzi repl, CSC inhib)
O=[N+]([O-])c1ccc(NN=Cc2ccc(O)cc2)nc1	GRIN3A LBD mod 26 (no result: PREPL inhibitor, Beta apoptosis, T cruzi repl, CHOP inh, CSC inhib)
CCOC(=O)c1sc(NC(=O)c2ccc(CC)s2)nc1C	CHOP inh 71
Cc1ccc(NC(=O)c2ccc(Cl)c(N3C(=O)C=CC3=O)c2)cc1	CSC inhib 78.5 (no result: T cruzi repl)
O=C(CNC(=O)Cc1ccccc1)NCC(=O)OCC(=O)c1cccc2ccccc12	GRIN3A LBD mod 12.4
O=[N+]([O-])c1ccc(/C=C/C2=NN(c3ccccc3)C(c3ccco3)C2)cc1 (centres undefined)	GRIN3A LBD mod 263.1 (no result: T cruzi repl)
COc1cc2c(cc1NC(=O)c1cccc([N+](=O)[O-])c1C)oc1ccccc12	CSC inhib 102, GRIN3A LBD mod 20
C=C(C)CNC(=S)N/N=C/c1c(F)cccc1F	none
COc1ccccc1CNC(=O)[C@H](C)NC(=O)C1CCN(C(=O)[C@@H](N)CC(C)C)CC1	none (no result: CHOP inh)
Cc1cc(C(=O)CN2CCN(CC(=O)Nc3cccc(F)c3)CC2)c(C)n1C1CC1	none (no result: T cruzi repl, CHOP inh)
CC(C)C(c1nnnn1Cc1ccccc1)N1CCc2ccccc2C1 (centres undefined)	CHOP inh 76
CCSCC1COC(c2cccn2Cc2ccc(C)cc2)=N1 (centres undefined)	CHOP inh 76.5
COc1cc(OC)cc(C(=O)N(CCCN2C(=O)c3cccc4cccc(c34)C2=O)c2cccc(OC)c2)c1	none
CC(=O)OC1C(N2CCCCC2)c2c(ccc(/C=C/C(=O)N3CCCCC3)c2O)OC1(C)C (centres undefined)	CHOP inh 77
CN(C)CCNc1ccc(-c2nn(C)c(=O)c3ccccc23)cc1[N+](=O)[O-]	T cruzi repl 72
COc1ccccc1OCCC(=O)OCC(=O)c1[nH]c(C)c(C(C)=O)c1C	none
Cc1ccc2nc(-c3cccc(SC4CCCCC4)c3)c(NCc3ccccc3)n2c1	none (no result: Beta apoptosis, T cruzi repl, CHOP inh, CSC inhib)
O=C(Nc1nc2n(n1)C(c1ccc(Cl)cc1)CC(c1ccc(Cl)cc1)N2)c1ccco1 (centres undefined)	CHOP inh 80.5
Cc1nc2sc3c(c2c2nc(-c4ccco4)nn12)CCCC3	none (no result: PREPL inhibitor, Beta apoptosis, T cruzi repl, CSC inhib, GRIN3A LBD mod)
CCOc1cc(/C=N/NC(=O)COc2ccccc2C)ccc1OC(=O)c1cccs1	CHOP inh 75.8
CC1CN(S(=O)(=O)c2ccc(CN3C(=O)c4cccnc4C3=O)s2)c2ccccc2O1 (centres undefined)	none (no result: CHOP inh)
COc1cc(CN(C)C(=O)C(=O)c2c[nH]c3ccccc23)ccc1O	none (no result: PREPL inhibitor, Beta apoptosis, T cruzi repl, CHOP inh, CSC inhib)
Cc1cccc(CN2CCCC(C(=O)N3CCc4ccccc4C3)C2)c1 (centres undefined)	T cruzi repl 55
O=C1C=C(c2ccc(Cl)c(C(F)(F)F)c2)C[C@@H](c2ccc3c(c2)OCO3)C1	CSC inhib 109.9 (no result: T cruzi repl, CHOP inh)
Cc1nc2ccccc2n1C1CCN(C(=O)Nc2ccccc2)CC1	none (no result: Beta apoptosis)
O=C(C1CCCN(S(=O)(=O)c2ccc(Br)cc2)C1)N1CCN(Cc2ccccc2)CC1 (centres undefined)	none (no result: CHOP inh)
Nc1nonc1-n1nnc(C(=O)N/N=C/c2ccncc2)c1CSc1ccc(Cl)cc1	none (no result: CHOP inh)
O=C(Nc1ccc(F)cc1)c1cc(-c2ccncc2)nc2c(Cl)cccc12	none (no result: CHOP inh)
COc1cc(CNc2ccc(N3CCCCC3)cc2)ccc1OCC(=O)NC(C)(C)C	none (no result: CHOP inh)
C=CCNC(=S)NNc1nc(N2CCCC2)nc(N2CCCC2)n1	none (no result: CHOP inh)
O=C1OCC2=C1C(c1ccccc1)CC(=O)N2c1ccccc1 (centres undefined)	none
COc1ccc(C(=O)C(O)C(c2ccc(C)cc2)N2CCOCC2)cc1OC (centres undefined)	none (no result: CHOP inh)
Cc1ccc(CNC(=O)CNC(=O)c2c(C)nn(C)c2Cl)cc1	none
O=C(CCN1C(=O)/C(=C/c2cccc(Br)c2)SC1=S)Nc1cccnc1	CHOP inh 87
O=C1C=C(c2ccc3[nH]ccc3c2)C[C@@H](c2ccc(Cl)cc2)C1	GRIN3A LBD mod 21.6 (no result: T cruzi repl, CHOP inh)
Cc1ccc(N2C(=O)C3CC(c4ccccc4)=C4C5C=CC(C6C(=O)N(c7ccc(C)cc7C)C(=O)C56)C4C3C2=O)c(C)c1 (centres undefined)	T cruzi repl 59 (no result: CSC inhib)
C=C(c1ccc2nc(NC(=O)OC)[nH]c2c1)c1cccs1	none (no result: PREPL inhibitor, Beta apoptosis, T cruzi repl, CHOP inh, CSC inhib)
C=CCC[C@H](Cc1ccc(F)cc1)C(=O)OC[C@@H](Cc1c[nH]c2ccccc12)NC(=O)[C@@H](CC=C)CC(=O)N(CCO)Cc1ccccc1	CSC inhib 79.2 (no result: T cruzi repl, CHOP inh)
O=S1(=O)Nc2c(ccc3cccnc23)-c2ccccc21	T cruzi repl 72.0, CSC inhib 95.5 (no result: CHOP inh, GRIN3A LBD mod)
COc1ccc2cc(C(=O)N3CCCCCC3)sc(=O)c2c1OC	none
O=[N+]([O-])c1cc2cccnc2c2ncccc12	none
COc1ccc2cc(C(=O)Nc3ccc(Cl)cc3)sc(=O)c2c1OC	GRIN3A LBD mod 22.2
O=C(O)c1cccc(NS(=O)(=O)c2cc(S(=O)(=O)c3ccc(Cl)cc3)ccc2Cl)c1	GRIN3A LBD mod 15.5 (no result: CHOP inh)
O=C(CCn1c(=O)[nH]c2ccsc2c1=O)NCc1ccc(F)cc1	none
Nc1ccc(Br)cc1-c1nc2ccccc2[nH]c1=O	Beta apoptosis 102 (no result: CSC inhib)

Bioassay records: PubChem, several laboratories
